Data set [1] can be described thus: Metabolic stability in human serum assessed as full length product remaining after 10 mins by HPLC. The following applies: read-out: Stability. The format is ADME, cell-free. The gist of the method: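 About 0.5 A260 units compound in 1% human serum in PBS, 37 °C; aliquot taken at 10 min, analysed by anion-exchange HPLC for percent intact full-length product.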

For data set [2], the target named is T1, Toll-like receptor 8 (Homo sapiens) (UniProt Q9NR97).
T1 sequence (whole entry): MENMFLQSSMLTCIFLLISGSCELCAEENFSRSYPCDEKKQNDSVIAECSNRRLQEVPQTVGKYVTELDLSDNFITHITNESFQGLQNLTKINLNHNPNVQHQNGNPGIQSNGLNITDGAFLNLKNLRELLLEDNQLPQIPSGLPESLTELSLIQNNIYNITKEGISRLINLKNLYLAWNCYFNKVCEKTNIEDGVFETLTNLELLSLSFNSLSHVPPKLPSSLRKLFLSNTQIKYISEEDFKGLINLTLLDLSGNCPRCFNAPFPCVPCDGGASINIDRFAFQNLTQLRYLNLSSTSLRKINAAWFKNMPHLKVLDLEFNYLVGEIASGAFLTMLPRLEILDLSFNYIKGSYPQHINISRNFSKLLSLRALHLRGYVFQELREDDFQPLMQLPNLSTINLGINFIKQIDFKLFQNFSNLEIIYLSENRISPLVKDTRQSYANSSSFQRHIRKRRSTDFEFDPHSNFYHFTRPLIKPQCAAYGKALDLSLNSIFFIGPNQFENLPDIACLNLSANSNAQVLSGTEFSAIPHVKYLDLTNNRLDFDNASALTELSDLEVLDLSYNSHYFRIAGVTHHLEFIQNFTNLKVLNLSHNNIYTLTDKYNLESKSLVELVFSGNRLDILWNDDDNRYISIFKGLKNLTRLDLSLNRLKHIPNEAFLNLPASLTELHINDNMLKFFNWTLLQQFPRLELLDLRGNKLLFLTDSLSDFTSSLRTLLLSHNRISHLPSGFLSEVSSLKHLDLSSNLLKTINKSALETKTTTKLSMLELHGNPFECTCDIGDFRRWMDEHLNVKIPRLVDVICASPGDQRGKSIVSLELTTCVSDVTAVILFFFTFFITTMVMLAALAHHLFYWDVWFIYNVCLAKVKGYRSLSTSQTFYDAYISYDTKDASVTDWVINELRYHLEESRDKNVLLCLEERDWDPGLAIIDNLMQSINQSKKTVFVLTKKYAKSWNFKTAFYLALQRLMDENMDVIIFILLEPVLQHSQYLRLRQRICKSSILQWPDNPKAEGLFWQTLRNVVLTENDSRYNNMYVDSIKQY
Description: Activation of human TLR8 expressed in HEK293XL assessed as fold induction of NF-kappaB activity at 50 ug/ml after 18 hrs by reporter gene assay relative to control. The gist of the method:
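HEK293 cells stably expressing human TLR7 or TLR8, transiently transfected with SEAP reporter plasmid; medium replaced, SIMRA compounds added, 18 h incubation. Supernatant SEAP measured by QuantiBlue; expressed as fold increase in NF-κB activity over PBS control. Tabulated data at 50 μg/mL, representative of three independent experiments.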
In general terms: In a reporter assay the amount or activity of a reporter protein is the signal.

In data set [3] the target is T2, Toll-like receptor 9 (Mus musculus) (UniProt Q9EQU3).
T2 sequence (whole entry): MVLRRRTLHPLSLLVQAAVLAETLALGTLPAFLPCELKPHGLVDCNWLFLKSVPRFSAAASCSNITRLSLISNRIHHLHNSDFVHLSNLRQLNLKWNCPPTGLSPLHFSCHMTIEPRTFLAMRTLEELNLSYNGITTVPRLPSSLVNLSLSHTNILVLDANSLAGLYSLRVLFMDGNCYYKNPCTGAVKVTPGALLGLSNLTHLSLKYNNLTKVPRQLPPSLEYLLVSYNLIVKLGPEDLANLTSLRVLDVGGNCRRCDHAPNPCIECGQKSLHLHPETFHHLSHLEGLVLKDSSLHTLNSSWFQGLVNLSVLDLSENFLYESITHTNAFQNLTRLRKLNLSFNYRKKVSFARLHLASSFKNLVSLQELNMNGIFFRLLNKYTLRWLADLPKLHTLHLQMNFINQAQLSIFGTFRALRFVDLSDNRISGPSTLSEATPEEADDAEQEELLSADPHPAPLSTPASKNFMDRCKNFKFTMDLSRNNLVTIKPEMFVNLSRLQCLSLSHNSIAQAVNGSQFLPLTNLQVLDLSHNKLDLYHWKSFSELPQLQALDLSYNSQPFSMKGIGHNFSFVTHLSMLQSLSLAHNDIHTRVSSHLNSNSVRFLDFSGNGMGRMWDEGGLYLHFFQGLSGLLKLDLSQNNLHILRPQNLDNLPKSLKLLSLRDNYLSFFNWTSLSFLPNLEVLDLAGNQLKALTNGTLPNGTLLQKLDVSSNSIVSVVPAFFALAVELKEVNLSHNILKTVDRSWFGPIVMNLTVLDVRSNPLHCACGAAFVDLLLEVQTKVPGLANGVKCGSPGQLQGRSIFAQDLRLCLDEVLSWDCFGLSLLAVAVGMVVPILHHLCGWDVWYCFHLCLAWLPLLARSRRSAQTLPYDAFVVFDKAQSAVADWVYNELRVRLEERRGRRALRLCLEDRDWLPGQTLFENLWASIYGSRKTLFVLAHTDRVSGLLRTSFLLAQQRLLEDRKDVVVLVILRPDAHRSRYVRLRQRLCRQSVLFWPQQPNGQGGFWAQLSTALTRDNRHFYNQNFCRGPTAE
As to the kind of experiment: Activation of mouse TLR9 expressed in HEK293 assessed as induction of NF-kappaB activity reporter gene assay. The format is cell-based.

Data set [4] addresses Toll-like receptor 3 (Homo sapiens) (UniProt O15455). As to the kind of experiment: Activation of human TLR3 expressed in HEK293 assessed as induction of NF-kappaB activity reporter gene assay. The format is cell-based.
Data set [5] relates to Splenocyte. As to the kind of experiment: Immunomodulatory activity in C57BL/6 mouse splenocytes bearing TLR7 receptor assessed as IL6 release at 100 ug/ml after 24 hrs by ELISA. The format is functional, cell-based. The gist of the method: (§1)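 C57BL/6 splenocytes in RPMI 1640 with 10% FBS, penicillin/streptomycin, 2 mM L-glutamine, plated at 5 × 10^6 cells/mL; compounds in PBS added, 37 °C for 24 h. Supernatant IL-12 and IL-6 by ELISA; representative of three independent experiments.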
(In general: An ELISA detects its analyte on a solid surface through an enzyme-linked reagent.)

Data set [6] deals with Splenocyte. Description: Immunomodulatory activity in C57BL/6 mouse splenocytes bearing TLR7 receptor assessed as IL12 release at 100 ug/ml after 24 hrs by ELISA. The format is functional, cell-based. The gist of the method: as §1
Data set [7] deals with PBMC. Description: Immunomodulatory activity in human PBMC assessed as induction of IL12 at 100 ug/ml after 24 hrs. The format is functional, cell-based. The gist of the method: (§2)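 Human PBMCs plated at 5 × 10^6 cells/mL; compounds dissolved in PBS added at various concentrations, 37 °C for 24 h. Supernatant cytokines/chemokines quantified with human Luminex multiplex kit.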

The subject of data set [8] is PBMC. As to the kind of experiment: Immunomodulatory activity in human PBMC assessed as induction of TNFalpha at 100 ug/ml after 24 hrs. The format is functional, cell-based. The gist of the method:
as §2

Data set [9] concerns PBMC. As to the kind of experiment: Immunomodulatory activity in human PBMC assessed as induction of IFN-alpha at 100 ug/ml after 24 hrs.

Active and inactive are the calls of the source. The calls are words filed in the database; no cut-off is given here.

Sequence of Toll-like receptor 3 (Homo sapiens) (O15455 whole entry): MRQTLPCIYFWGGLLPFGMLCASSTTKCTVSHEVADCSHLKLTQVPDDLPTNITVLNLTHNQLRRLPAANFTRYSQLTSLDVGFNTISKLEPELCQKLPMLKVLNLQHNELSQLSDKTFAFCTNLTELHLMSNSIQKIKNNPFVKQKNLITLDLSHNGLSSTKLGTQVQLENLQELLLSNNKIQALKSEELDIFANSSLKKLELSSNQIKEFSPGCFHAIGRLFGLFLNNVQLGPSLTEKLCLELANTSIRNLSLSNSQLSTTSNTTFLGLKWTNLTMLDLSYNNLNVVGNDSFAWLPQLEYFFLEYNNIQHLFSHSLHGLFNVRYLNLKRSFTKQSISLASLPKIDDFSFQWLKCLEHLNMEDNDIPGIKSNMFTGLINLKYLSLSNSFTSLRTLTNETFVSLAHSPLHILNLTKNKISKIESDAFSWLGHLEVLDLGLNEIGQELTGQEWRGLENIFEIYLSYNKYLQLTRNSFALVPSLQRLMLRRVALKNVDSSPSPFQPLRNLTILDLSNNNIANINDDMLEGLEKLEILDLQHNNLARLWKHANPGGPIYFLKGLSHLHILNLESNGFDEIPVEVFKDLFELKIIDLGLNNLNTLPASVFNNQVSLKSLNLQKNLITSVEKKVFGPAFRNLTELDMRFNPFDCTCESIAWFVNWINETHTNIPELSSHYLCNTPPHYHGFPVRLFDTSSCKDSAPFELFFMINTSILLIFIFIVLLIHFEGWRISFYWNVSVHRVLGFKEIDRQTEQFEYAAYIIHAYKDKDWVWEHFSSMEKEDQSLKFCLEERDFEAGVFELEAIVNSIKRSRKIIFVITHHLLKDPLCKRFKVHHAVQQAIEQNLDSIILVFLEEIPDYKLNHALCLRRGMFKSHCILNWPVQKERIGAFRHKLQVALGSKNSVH

In the case of `Nc1ccn([C@@H]2O[C@H](COP(=O)(S)O[C@H]3[C@@H](O)[C@H](n4cnc5c(N)ncnc54)O[C@@H]3COP(=O)(S)O[C@H]3[C@@H](O)[C@H](n4ccc5c(=O)[nH]c(N)nc54)O[C@@H]3COP(=O)(S)O[C@H]3[C@@H](O)[C@H](n4ccc(N)nc4=O)O[C@@H]3COP(=O)(S)O[C@H]3[C@@H](O)[C@H](n4ccc5c(=O)[nH]c(N)nc54)O[C@@H]3COP(=O)(S)O[C@H]3[C@@H](O)[C@H](n4ccc(=O)[nH]c4=O)O[C@@H]3COP(=O)(S)O[C@H]3[C@@H](O)[C@H](n4ccc5c(=O)[nH]c(N)nc54)O[C@@H]3COP(=O)(S)O[C@H]3[C@@H](O)[C@H](n4cnc5c(N)ncnc54)O[C@@H]3COP(=O)(S)O[C@H]3[C@@H](O)[C@H](n4cnc5c(N)ncnc54)O[C@@H]3CO)[C@@H](OP(=O)(S)OC[C@H]3O[C@@H](n4ccc(=O)[nH]c4=O)[C@H](O)[C@@H]3OP(=O)(S)OC[C@H]3O[C@@H](n4ccc(=O)[nH]c4=O)[C@H](O)[C@@H]3OP(=O)(S)OCC(O)COP(=O)(S)O[C@H]3[C@@H](O)[C@H](n4ccc(=O)[nH]c4=O)O[C@@H]3COP(=O)(S)O[C@H]3[C@@H](O)[C@H](n4ccc(=O)[nH]c4=O)O[C@@H]3COP(=O)(S)O[C@H]3[C@@H](O)[C@H](n4ccc(N)nc4=O)O[C@@H]3COP(=O)(S)O[C@H]3[C@@H](O)[C@H](n4cnc5c(N)ncnc54)O[C@@H]3COP(=O)(S)O[C@H]3[C@@H](O)[C@H](n4ccc5c(=O)[nH]c(N)nc54)O[C@@H]3COP(=O)(S)O[C@H]3[C@@H](O)[C@H](n4ccc(N)nc4=O)O[C@@H]3COP(=O)(S)O[C@H]3[C@@H](O)[C@H](n4ccc5c(=O)[nH]c(N)nc54)O[C@@H]3COP(=O)(S)O[C@H]3[C@@H](O)[C@H](n4ccc(=O)[nH]c4=O)O[C@@H]3COP(=O)(S)O[C@H]3[C@@H](O)[C@H](n4ccc5c(=O)[nH]c(N)nc54)O[C@@H]3COP(=O)(S)O[C@H]3[C@@H](O)[C@H](n4cnc5c(N)ncnc54)O[C@@H]3COP(=O)(S)O[C@H]3[C@@H](O)[C@H](n4cnc5c(N)ncnc54)O[C@@H]3CO)[C@H]2O)c(=O)n1` (stereo partly drawn), in data set [1], the remaining at 10 min worked out at 79%. In addition, the fold change (FC) in data set [2] turned out to be 0.5. Moreover, the result in [3] and in [4] was inactive. In addition, the outcome with Splenocyte [5] and with Splenocyte [6] was Active. Also, the Activity in the data set on PBMC [7] is 171 pg/mL; in the data set with PBMC [8], 1.7 pg/mL. Moreover, the IFN-alpha in the data set with PBMC [9] came to 123 pg/mL.
Turning to `Nc1ccn([C@@H]2O[C@H](CO)[C@@H](OP(=O)(S)OC[C@H]3O[C@@H](n4ccc(=O)[nH]c4=O)[C@H](O)[C@@H]3OP(=O)(S)OC[C@H]3O[C@@H](n4ccc5c(=O)[nH]c(N)nc54)[C@H](O)[C@@H]3OP(=O)(S)OC[C@H]3O[C@@H](n4cnc5c(N)ncnc54)[C@H](O)[C@@H]3OP(=O)(S)OC[C@H]3O[C@@H](n4ccc(N)nc4=O)[C@H](O)[C@@H]3OP(=O)(S)OC[C@H]3O[C@@H](n4ccc5c(=O)[nH]c(N)nc54)[C@H](O)[C@@H]3OP(=O)(S)OC[C@H]3O[C@@H](n4cnc5c(N)ncnc54)[C@H](O)[C@@H]3OP(=O)(S)OC[C@H]3O[C@@H](n4ccc5c(=O)[nH]c(N)nc54)[C@H](O)[C@@H]3OP(=O)(S)OC[C@H]3O[C@@H](n4ccc(N)nc4=O)[C@H](O)[C@@H]3OP(=O)(S)OC[C@H]3O[C@@H](n4ccc(=O)[nH]c4=O)[C@H](O)[C@@H]3OP(=O)(S)OC[C@H]3O[C@@H](n4ccc(=O)[nH]c4=O)[C@H](O)[C@@H]3OP(=O)(S)OCC(O)COP(=O)(S)O[C@H]3[C@@H](O)[C@H](n4ccc(=O)[nH]c4=O)O[C@@H]3COP(=O)(S)O[C@H]3[C@@H](O)[C@H](n4ccc(=O)[nH]c4=O)O[C@@H]3COP(=O)(S)O[C@H]3[C@@H](O)[C@H](n4ccc(N)nc4=O)O[C@@H]3COP(=O)(S)O[C@H]3[C@@H](O)[C@H](n4ccc5c(=O)[nH]c(N)nc54)O[C@@H]3COP(=O)(S)O[C@H]3[C@@H](O)[C@H](n4cnc5c(N)ncnc54)O[C@@H]3COP(=O)(S)O[C@H]3[C@@H](O)[C@H](n4ccc5c(=O)[nH]c(N)nc54)O[C@@H]3COP(=O)(S)O[C@H]3[C@@H](O)[C@H](n4ccc(N)nc4=O)O[C@@H]3COP(=O)(S)O[C@H]3[C@@H](O)[C@H](n4cnc5c(N)ncnc54)O[C@@H]3COP(=O)(S)O[C@H]3[C@@H](O)[C@H](n4ccc5c(=O)[nH]c(N)nc54)O[C@@H]3COP(=O)(S)O[C@H]3[C@@H](O)[C@H](n4ccc(=O)[nH]c4=O)O[C@@H]3COP(=O)(S)O[C@H]3[C@@H](O)[C@H](n4ccc(N)nc4=O)O[C@@H]3CO)[C@H]2O)c(=O)n1` (stereo partly drawn), in [1], the remaining at 10 min worked out at 75%. Further, in [2], the fold change (FC) turned out to be 0.6. The outcome in data set [3] and in data set [4] was inactive. Also, the outcome in the data set on Splenocyte [5] and with Splenocyte [6] was Active. For the same molecule, the Activity in the data set with PBMC [7] was found to be 519 pg/mL; in the data set on PBMC [8], 33.4 pg/mL. Moreover, the IFN-alpha in the data set with PBMC [9] amounted to 106 pg/mL.
